The values that follow come from article PMC5120626 (Dermatology and Therapy, 2016).

The conditions of data set [1]: cited from earlier work.
Data set [2] is described as follows: Stability in phosphate buffer. The format is physicochemical. The settings on record: phosphate buffer pH 7.4, 37 °C.
Data set [3] relates to IL-8 release from primary epidermal keratinocytes. As to the kind of experiment: Keratinocyte IL-8 release. It counts as cell-based, human. The settings on record: relative to ingenol disoxate. In short, it runs like this:
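Primary adult human epidermal keratinocytes seeded at 1 × 10^4 cells/well in serum-free EpiLife with HKGS, overnight at 37 °C. Titrated test compound applied for 6 h. Secreted IL-8 measured by MSD 4-spot plates or HTRF. The EC50 is the concentration giving 50% of the maximum reached by a reference ingenol ester, from four experiments.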

The subject of another data set is Neutrophil granulocytes. As to the kind of experiment: Neutrophil granulocyte respiratory burst. The format is cell-based. The settings on record: relative to ingenol disoxate. In short, it runs like this: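 Human neutrophils isolated from buffy coats by sedimentation, Lymphoprep density centrifugation and erythrocyte lysis. Plated at 2.5 × 10^5 cells/well in HBSS with Ca2+/Mg2+, 0.1% BSA and 5 mM glucose. Titrated test compound premixed with 10 µM hydroethidine for 40 min at ambient temperature; fluorescence ex 485/em 579 nm.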

In data set [4] the test system is keratinocyte differentiation markers (INVL, TGM1, FLG, LOR) in primary human epidermal keratinocytes. The experiment in a line: Real-time quantitative PCR of keratinocyte differentiation markers. The format is cell-based. In outline:
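Primary human epidermal keratinocytes in low-calcium EpiLife (0.06 mM CaCl2) were given 100 nM test compound for 72 h, with or without 500 nM bisindolylmaleimide I for 30 min beforehand. High-calcium medium (1.8 mM) served as the differentiation reference. KRT1, KRT10, INVL, TGM1, FLG and LOR measured by qPCR, normalised to PPIA, RPLP0, GAPDH and TBP and expressed relative to vehicle. Two donors.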

Data set [5] in a line: Local skin reaction in guinea pigs. The settings on record: single topical application, 0.015% and 0.05% gel; hairless guinea pigs. The format is in vivo, guinea pig. In outline:
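Seven female IAF hairless guinea pigs (Crl:HA-Hr Hr) received 10 µL of 0.015% or 0.05% gel, or vehicle, on five 2 cm2 flank fields, one condition per field. LSR was scored daily for up to 4 days as a composite of edema, erythema, ulceration and subcutaneous bleeding. Four animals were killed at 24 h for 4 mm punch biopsies and H&E sections.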

A short description of data set [6]: Skin penetration in a Franz chamber diffusion set-up. The settings on record: 21 h. It counts as in vitro ADME, human. In short, it runs like this:
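Full-thickness human abdominal skin in vertical Franz cells (2 cm orifice, nine cells per treatment) at 32 °C, with stirred EpiLife plus keratinocyte supplement as receptor. 0.1% w/v hydroalcoholic gel applied for 21 h. Surface excess removed, stratum corneum tape-stripped 12 times, then epidermis and dermis heat-separated and quantified. LOQ 3 ng/biopsy; Mann–Whitney comparison.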

Data set [7] concerns primary epidermal keratinocytes. The experiment in a line: Keratinocyte viability and caspase 3/7 activation. It counts as cell-based, human. The settings on record: growth-arresting concentrations (100 nM and above); 72 h.
Data set [8] in a line: First tier chemical stability assessment in aqueous buffer. It counts as physicochemical. The settings on record: aqueous buffer pH 7.4; 16 h, room temperature.
The subject of data set [9] is primary epidermal keratinocytes. The experiment in a line: Keratinocyte proliferation. The settings on record: concentrations from 100 nM to 10 µM; 72 h. It counts as cell-based, human. In short, it runs like this: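 Primary adult human epidermal keratinocytes (log phase) at 4 × 10^3 cells/well in serum-free EpiLife with HKGS, overnight at 37 °C. Exposed to titrated test compound for 72 h. Proliferation read as DNA content with CyQUANT Direct stain. Percent inhibition normalised to 1 µM geldanamycin.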

The subject of another data set is UV-induced skin tumors. The experiment in a line: UV-induced skin cancer mouse model. The format is in vivo. The settings on record: two consecutive days.
Another data set can be described thus: Distribution coefficient. It counts as physicochemical. The settings on record: octanol/citrate buffer, pH 3.
A short description of data set [10]: Stability in hydroalcoholic gel. It counts as physicochemical. The settings on record: for Largest single impurity (5-isomer re-arrangement product): 0.05% w/v gel, 25 °C/60%RH. In short, it runs like this:
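Hydroalcoholic gel at pH 2.8 in citrate buffer, containing benzyl alcohol and isopropanol. For assay, 0.4 g gel was dispersed in 0.1% phosphoric acid/acetonitrile 50:50 and diluted to 10.0 mL. Reverse-phase UHPLC on an HSS C18 column with a 50–95% acetonitrile gradient and UV at 220 nm, against an external reference standard. Run in duplicate.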

Another data set has as its system B16 melanoma. As to the kind of experiment: B16 melanoma mouse model. It counts as in vivo. The settings on record: 0.1% in hydroalcoholic gel, topical, two consecutive days; at 3 months. In outline:
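Female C57BL/6J mice aged 8–10 weeks received 5 × 10^5 B16 cells intradermally in the flank. Once nodules were visible, tumours were measured by caliper (volume […]) and mice split into cohorts of 8–10 with equal volumes. Treatment was topical, 20 µL of 0.1% hydroalcoholic gel on two consecutive days. The endpoint was a tumour above 250 mm3 or ulceration.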

As for `CC1=C[C@]23C(=O)[C@@H](C=C(CO)[C@@H](O)[C@]2(O)[C@H]1O)[C@H]1[C@@H](C[C@H]3C)C1(C)C` [Ingenol], the biological activity result in data set [1] is “lacks biological activity”.
For the compound `CCc1noc(CC)c1C(=O)OCC1=CC2C(=O)C3(C=C(C)C(O)C3(O)C1O)C(C)CC1C2C1(C)C` (stereo not shown) [compound 9, Ingenol-20-(3,5-Diethylisoxazole-4-Carboxylate)], in data set [2] (24 h), the stability over time result is listed as “did not change over time”. For the same compound, the “fold less potent in IL-8 release assay” value in [3] is “at least 150 fold”. Further, the “fold less potent in neutrophil activation assay” value in the data set on Neutrophil granulocytes is given as “at least 150 fold”.
Turning to `CN(C)CCCn1cc(C2=C(c3c[nH]c4ccccc34)C(=O)NC2=O)c2ccccc21` [bisindolylmaleimide-1, bisindolylmaleimide I], the “effect of pretreatment on marker induction by ingenol derivatives” value in [4] (500 nM, 30 min pre-incubation before 100 nM ingenol derivatives) is “abolished”.
As to `CCc1noc(CC)c1C(=O)OC1C(CO)=CC2C(=O)C3(C=C(C)C(O)C13O)C(C)CC1C2C1(C)C` (stereo not shown) [compound 8, Ingenol-5-(3,5-Diethylisoxazole-4-Carboxylate)], in [2], the “20-isomer in equilibrated mixture” value is 86–88%. Moreover, the “fold less potent in IL-8 release assay” value in data set [3] is on record as “approximately tenfold”. Further, the “fold less potent in neutrophil activation assay” value in the data set with Neutrophil granulocytes was ~56 fold.
Broadly, the logD is the decadic logarithm of the distribution of all forms, ionised or not, between an organic phase and buffer at a given pH. Lower therefore signals lower lipophilicity. With `C/C=C(/C)C(=O)O[C@H]1C(C)=C[C@]23C(=O)[C@@H](C=C(CO)[C@@H](O)[C@]12O)[C@H]1[C@@H](C[C@H]3C)C1(C)C` [Ingenol mebutate, Ingenol 3-Angelate], the “local skin reaction (LSR)” value in data set [5] is “robust LSR response”. Moreover, the “time of peak local skin reaction” value in data set [5] was found to be 24 h. Besides, in [6] (0.1% gel), the “epidermal relative to dermal concentration” value is recorded as “more than 100 fold”. In addition, in [6] (0.1% in hydroalcoholic gel, topical), the Dermal exposure level is listed as 364 ± 64 nM. Moreover, in data set [6] (0.1% in hydroalcoholic gel, topical, stratum corneum removed), the epidermal concentration level turned out to be 100 µM. For the same compound, the “cytotoxicity or apoptosis (viability, caspase 3/7)” value in data set [7] was “No signs of cytotoxicity or apoptosis”. Also, in [8], the compound recovered was 60%. Besides, the growth inhibition result in [9] is given as “Total growth inhibition without obvious signs of toxicity”. Further, the antitumor effect result in the data set on UV-induced skin tumors (0.05% gel) is listed as “slightly weaker effect”; in the data set with UV-induced skin tumors (0.1% gel), “comparable effect”. Besides, the tumor clearance entry in the data set with UV-induced skin tumors (topical gel, SKH1 mice, largely maintained 5 weeks post treatment) was “more than 50%”. The logD at 24 h in the data set “Distribution coefficient” was 3.5. In addition, the decrease of concentration in data set [10] (0.05% gel, after 6 months storage at 25 °C/60%RH) is 8.0 % of label claim. The “Largest single impurity (5-isomer re-arrangement product)” value in data set [10] (6 months) is 5.1 area %; in data set [10] (Start), 0.2 area %. For the same compound, the “animals remaining tumor free (overall tumor free survival)” value in the data set on B16 melanoma was 45%. Also, the “transcription of intermediate (INVL) and late (TGM1, FLG, LOR) keratinocyte differentiation markers” value in [4] (100 nM, 72 h, low calcium medium) is “stimulated transcription”.
